These results are taken from the array DNA melting data of Ke et al. (doi:10.1101/2024.01.08.574731).

Data set [1] in a line: melting temperature; fluorescence melt of hairpins on a sequencing array, two-state fit, raised by 9.35 °C to match UV melts. The settings on record: sodium 0.088 M. In a few lines: (§1)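 Bootstrapped two-state fits yielded melting temperature and folding enthalpy for library hairpins. Cy3 fluorescence, with annealed Cy3 and quencher oligos, was imaged on a sequenced MiSeq flow cell in 50 mM Na-HEPES pH 8.0, 25 mM NaCl in 2.5 °C steps up to 60 °C, and normalised to pre-quench Cy3 and to control constructs. Four replicates were combined by inverse variance, and fitted temperatures were raised by 9.35 °C to match UV melts.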

Data set [2] is described as follows: folding enthalpy; higher = less favourable; fluorescence melt of hairpins on a sequencing array, two-state fit. Conditions: sodium 0.088 M. An outline of the steps: as §1

With GTCAGCCGAAAGGCGGAC (((.(((....))).))), the Tm in data set [1] worked out at 68 °C. Also, in data set [2], the folding enthalpy is -33.1 kcal/mol.

For GTCAGCGAAAGCTAGAC ((((((....))).))), the Tm in data set [1] is 50.7 °C. In addition, in data set [2], the folding enthalpy was -22.8 kcal/mol.

Take GTCAGCGAAAGCTCCGAC ((((((....)))..))): in data set [1], the Tm was found to be 28.9 °C. For the same sequence, in data set [2], the folding enthalpy is -13.5 kcal/mol.

In the case of GTCAGCGAAAGCTCGGAC ((((((....)))..))), the Tm in data set [1] is 37.3 °C. For the same sequence, in data set [2], the folding enthalpy was -12.4 kcal/mol.

Turning to GTCAGCGAAAGCTGCGAC ((((((....)))..))), the Tm in data set [1] was found to be 55.2 °C. In data set [2], the folding enthalpy is -11.8 kcal/mol.

In the case of GTCAGCGAAAGCTTGGAC ((((((....)))..))), in data set [1], the Tm turned out to be 38.2 °C. The folding enthalpy in data set [2] is -13.9 kcal/mol.

As to GTCAGGAAACTGAC (((((....))))), the Tm in data set [1] worked out at 53.6 °C. The folding enthalpy in data set [2] is -25.6 kcal/mol.

With GTCAGGCGAAAGCCAGAC (((.(((....))).))), the Tm in data set [1] amounted to 59.8 °C. Further, the folding enthalpy in data set [2] is -23.4 kcal/mol.

In the case of GTCAGGCGAAAGCCGAC (((.(((....)))))), the Tm in data set [1] is 60.6 °C. Moreover, the folding enthalpy in data set [2] is -16.5 kcal/mol.

Take GTCAGGGGAAACCCCGAC (((.(((....))).))): the Tm in data set [1] is 50.2 °C. Further, in data set [2], the folding enthalpy was -24.8 kcal/mol.

On to GTCAGGGGAAACCTTGGC (.((.((....)).)).), for which the Tm in data set [1] was determined as 32.7 °C. Besides, the folding enthalpy in data set [2] is -17.3 kcal/mol.

On to GTCATACGAAAGTAGGAC (((.(((....))).))), for which the Tm in data set [1] stood at 53.9 °C. Further, in data set [2], the folding enthalpy is -29.3 kcal/mol.

GTCATAGGAAACCATGAC (((((.(....).))))): the Tm in data set [1] came out at 38.5 °C. In data set [2], the folding enthalpy is -27.6 kcal/mol.

GTCATCACGAAAGTGGAC (((..(((....)))))): in data set [1], the Tm was 35.3 °C. The folding enthalpy in data set [2] is -12.7 kcal/mol.

Consider GTCATCCCGAAAGGGGAC (((..(((....)))))), for which, in data set [1], the Tm came out at 37.8 °C. Besides, in data set [2], the folding enthalpy was -14.1 kcal/mol.

Consider GTCATCCGAAAGGAGAC (((.(((....)))))), for which the Tm in data set [1] worked out at 45.2 °C. In data set [2], the folding enthalpy is -20.1 kcal/mol.

In the case of GTCATCGAAAGATCGAC ((((((....))).))), the Tm in data set [1] was found to be 35.7 °C. Also, the folding enthalpy in data set [2] was -22.1 kcal/mol.

For the sequence GTCATCGAAAGATGCGAC ((((((....)))..))), the Tm in data set [1] was found to be 46.1 °C. Moreover, in data set [2], the folding enthalpy was -19.8 kcal/mol.

Take GTCATCGGAAACGATGGC (.(((((....))))).): the Tm in data set [1] was found to be 56.2 °C. The folding enthalpy in data set [2] was -28.1 kcal/mol.

GTCATCGGAAACGGTGAC ((((.((....)).)))): the Tm in data set [1] worked out at 55 °C. In addition, the folding enthalpy in data set [2] was -38.1 kcal/mol.

As for GTCATGCGAAAGCAGGAC (((.(((....))).))), in data set [1], the Tm is 67.7 °C. In data set [2], the folding enthalpy is -32.2 kcal/mol.

Turning to GTCATGGGAAACCATGAC (((((((....))))))), the Tm in data set [1] was 60.7 °C. For the same sequence, in data set [2], the folding enthalpy was -44.5 kcal/mol.

Regarding GTCATTCGAAAGAACGAC (((.(((....))).))), the Tm in data set [1] was 41.1 °C. Besides, the folding enthalpy in data set [2] was -31 kcal/mol.

On to GTCATTGGAAACAACGAC (((.(((....))).))), for which the Tm in data set [1] was determined as 35.5 °C. In addition, the folding enthalpy in data set [2] is -20.9 kcal/mol.

In the case of GTCATTGGAAACAGTGAC ((((.((....)).)))), the Tm in data set [1] was found to be 43.9 °C. In addition, in data set [2], the folding enthalpy was -33.7 kcal/mol.

For the sequence GTCCAAGGAAACTTGGAC (((((((....))))))), the Tm in data set [1] came to 61.6 °C. In addition, the folding enthalpy in data set [2] is -41.8 kcal/mol.

In the case of GTCCAAGGAAACTTGGGC (.(((((....))))).), in data set [1], the Tm is 51.1 °C. Besides, in data set [2], the folding enthalpy was -46.6 kcal/mol.

Take GTCCACGAAAGTGACGAC ((((((....)))..))): in data set [1], the Tm was determined as 43.9 °C. In addition, the folding enthalpy in data set [2] was -20.4 kcal/mol.

Consider GTCCACGAAAGTGCTGAC ((((((....)))..))), for which the Tm in data set [1] worked out at 33.9 °C. Besides, in data set [2], the folding enthalpy is -14.7 kcal/mol.

Consider GTCCACGAAAGTGGTGAC ((((((....)))..))), for which the Tm in data set [1] was 38.2 °C. In data set [2], the folding enthalpy is -9.78 kcal/mol.

For GTCCACGAAAGTGTGGAC ((((((....)))..))), in data set [1], the Tm came out at 55.8 °C. Further, in data set [2], the folding enthalpy was -27.1 kcal/mol.

Take GTCCACGGAAACGCAGAC (((..((....))..))): the Tm in data set [1] came out at 29.1 °C. The folding enthalpy in data set [2] is -21.3 kcal/mol.

Take GTCCACGGAAACGCGGAC ((((.((....)).)))): the Tm in data set [1] is 53.8 °C. For the same sequence, the folding enthalpy in data set [2] is -45.8 kcal/mol.

Take GTCCACGGAAACGTGGGC (.(((((....))))).): the Tm in data set [1] was 62.1 °C. In addition, in data set [2], the folding enthalpy is -28.2 kcal/mol.

With GTCCAGGGAAACTTGGAC (((((.(....).))))), the Tm in data set [1] came out at 48.2 °C. In addition, the folding enthalpy in data set [2] was -22.3 kcal/mol.

In the case of GTCCATCGAAAGATCGAC (((.(((....))).))), the Tm in data set [1] came out at 35.5 °C. For the same sequence, the folding enthalpy in data set [2] was -31 kcal/mol.

With GTCCATGAAAATGGAC ((((((....)))))), the Tm in data set [1] was 62.4 °C. In data set [2], the folding enthalpy was -31.7 kcal/mol.
